What follows are compounds tested against Neuronal acetylcholine receptor subunit alpha-6 (Rattus norvegicus) (UniProt P43143) (assay: Antagonist activity at alpha6 nAChR in rat striatum assessed as inhibition of nicotine-induced [3H]dopamine release relative to nicotine).
Type: functional, tissue-based
In short: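 [3H]DA release from superfused rat striatal slices was evoked by 10 μM nicotine and tested across a full analogue concentration range. IC50 and Imax were derived from the concentration-response curves, with inhibition relative to the nicotine response in the absence of analogue. 4–6 independent experiments.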

Chain of Neuronal acetylcholine receptor subunit alpha-6 (Rattus norvegicus) (P43143 whole entry): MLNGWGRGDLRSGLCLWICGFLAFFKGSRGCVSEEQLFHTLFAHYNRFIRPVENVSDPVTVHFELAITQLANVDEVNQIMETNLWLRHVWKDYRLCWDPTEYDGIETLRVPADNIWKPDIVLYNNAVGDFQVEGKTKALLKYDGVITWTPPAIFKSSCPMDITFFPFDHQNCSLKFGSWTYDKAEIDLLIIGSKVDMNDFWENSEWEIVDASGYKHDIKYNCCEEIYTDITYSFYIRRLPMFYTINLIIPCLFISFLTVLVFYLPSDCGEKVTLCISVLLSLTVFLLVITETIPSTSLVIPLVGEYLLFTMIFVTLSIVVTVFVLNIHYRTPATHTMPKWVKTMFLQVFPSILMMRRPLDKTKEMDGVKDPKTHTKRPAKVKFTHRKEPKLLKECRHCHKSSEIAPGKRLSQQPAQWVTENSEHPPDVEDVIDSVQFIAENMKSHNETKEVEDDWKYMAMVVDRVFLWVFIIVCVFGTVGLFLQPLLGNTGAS

Compound | Imax
c1ccc2c(c1)CCN(CCCCCc1cc(CCCCCN3CCc4ccccc4C3)cc(CCCCCN3CCc4ccccc4C3)c1)C2 | 58%
c1ccc2c(c1)CCN(CCCCCCCCCCN1CCc3ccccc3C1)C2 | 74%
Cc1ccc[n+](CCCCCCCCCC[n+]2cccc(C)c2)c1 | 63%
c1ccc2c(c1)CCN(CCCCCCCCCCCCN1CCc3ccccc3C1)C2 | 76%
CC1=CCCN(CCCC#Cc2cc(C#CCCCN3CCC=C(C)C3)cc(C#CCCCN3CCC=C(C)C3)c2)C1 | 67%
Cc1ccc[n+](CCCCCCCCCCCC[n+]2cccc(C)c2)c1 | 63%
OCCCC1=CCCN(CCCCCc2cc(CCCCCN3CCC=C(CCCO)C3)c(CCCCCN3CCC=C(CCCO)C3)cc2CCCCCN2CCC=C(CCCO)C2)C1 | 64%
CC1=CCCN(CCCCCCCCCCN2CCC=C(C)C2)C1 | 65%
c1ccc2c[n+](CCCCCc3cc(CCCCC[n+]4ccc5ccccc5c4)c(CCCCC[n+]4ccc5ccccc5c4)cc3CCCCC[n+]3ccc4ccccc4c3)ccc2c1 | 52%
Cc1ccc[n+](CCCC#Cc2cc(C#CCCC[n+]3cccc(C)c3)cc(C#CCCC[n+]3cccc(C)c3)c2)c1 | 67%
C(#Cc1ccccc1C#CCCC[n+]1ccc2ccccc2c1)CCC[n+]1ccc2ccccc2c1 | 59%
c1ccc2c[n+](CCCCCCCCCCCC[n+]3ccc4ccccc4c3)ccc2c1 | 53%
c1ccc2c(c1)CCN(CCCCCc1cc(CCCCCN3CCc4ccccc4C3)c(CCCCCN3CCc4ccccc4C3)cc1CCCCCN1CCc3ccccc3C1)C2 | 64%
OCCCc1ccc[n+](CCCCCc2cc(CCCCC[n+]3cccc(CCCO)c3)c(CCCCC[n+]3cccc(CCCO)c3)cc2CCCCC[n+]2cccc(CCCO)c2)c1 | 63%
CC1=CCCN(CCCCCCCCCCCCN2CCC=C(C)C2)C1 | 60%
c1ccc2c[n+](CCCCCCCCCC[n+]3ccc4ccccc4c3)ccc2c1 | 95%

What follows are compounds tested against Neuronal acetylcholine receptor subunit alpha-6 (Rattus norvegicus) (UniProt P43143) (assay: Antagonist activity at alpha6 nAChR in rat striatum assessed as inhibition of nicotine-induced [3H]dopamine release at 100 nM relative to control).
Type: functional, tissue-based
In short: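 Superfused rat striatal slices preloaded with [3H]DA. Nicotine-evoked [3H]DA release was elicited by 10 μM nicotine with 100 nM analogue present. Inhibition is expressed as a percentage of the nicotine response under control conditions without analogue. At least 3 independent experiments, each in duplicate.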

Compound | inhibition
c1ccc2c(c1)CCN(CCCCCc1cc(CCCCCN3CCc4ccccc4C3)cc(CCCCCN3CCc4ccccc4C3)c1)C2 | 58%
CC1=CCCN(CCCC#Cc2cc(C#CCCCN3CCC=C(C)C3)cc(C#CCCCN3CCC=C(C)C3)c2)C1 | 83%
OCCCC1=CCCN(CCCCCc2cc(CCCCCN3CCC=C(CCCO)C3)c(CCCCCN3CCC=C(CCCO)C3)cc2CCCCCN2CCC=C(CCCO)C2)C1 | 40%
CC1=CCCN(CCCCCCCCCCN2CCC=C(C)C2)C1 | 36%
Cc1ccc[n+](CCCC#Cc2cc(C#CCCC[n+]3cccc(C)c3)cc(C#CCCC[n+]3cccc(C)c3)c2)c1 | 40%
C(#Cc1ccccc1C#CCCCN1CCc2ccccc2C1)CCCN1CCc2ccccc2C1 | 18%
c1ccc2c(c1)CCN(CCCCCc1cc(CCCCCN3CCc4ccccc4C3)c(CCCCCN3CCc4ccccc4C3)cc1CCCCCN1CCc3ccccc3C1)C2 | 84%
OCCCc1ccc[n+](CCCCCc2cc(CCCCC[n+]3cccc(CCCO)c3)c(CCCCC[n+]3cccc(CCCO)c3)cc2CCCCC[n+]2cccc(CCCO)c2)c1 | 41%
CC1=CCCN(CCCCCCCCCCCCN2CCC=C(C)C2)C1 | 50%
c1ccc2c[n+](CCCCCc3cc(CCCCC[n+]4ccc5ccccc5c4)cc(CCCCC[n+]4ccc5ccccc5c4)c3)ccc2c1 | 28%

Each compound was assayed against Neuronal acetylcholine receptor subunit alpha-6 (Rattus norvegicus, UniProt P43143) (assay: Antagonist activity at alpha6 nAChR in rat striatum assessed as inhibition of nicotine-induced [3H]dopamine release).
Chain of Neuronal acetylcholine receptor subunit alpha-6 (P43143 whole entry): as above
Type: functional, tissue-based
In short: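 Superfused rat striatal slices preloaded with [3H]DA; release evoked by 10 μM nicotine. Screening used 100 nM analogue, with inhibition expressed as % of the nicotine response without analogue (≥3 independent experiments, each in duplicate). Compounds giving >40% inhibition had full concentration-response curves run to derive IC50 and Imax (4–6 independent experiments).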

Compound | IC50
c1ccc2c(c1)CCN(CCCCCc1cc(CCCCCN3CCc4ccccc4C3)cc(CCCCCN3CCc4ccccc4C3)c1)C2 | 0.35 nM
c1ccc2c(c1)CCN(CCCCCCCCCCN1CCc3ccccc3C1)C2 | 9.91 nM
Cc1ccc[n+](CCCCCCCCCC[n+]2cccc(C)c2)c1 | 180 nM
c1ccc2c(c1)CCN(CCCCCCCCCCCCN1CCc3ccccc3C1)C2 | 8.59 nM
CC1=CCCN(CCCC#Cc2cc(C#CCCCN3CCC=C(C)C3)cc(C#CCCCN3CCC=C(C)C3)c2)C1 | 3.22 nM
Cc1ccc[n+](CCCCCCCCCCCC[n+]2cccc(C)c2)c1 | 2 nM
OCCCC1=CCCN(CCCCCc2cc(CCCCCN3CCC=C(CCCO)C3)c(CCCCCN3CCC=C(CCCO)C3)cc2CCCCCN2CCC=C(CCCO)C2)C1 | 30 nM
CC1=CCCN(CCCCCCCCCCN2CCC=C(C)C2)C1 | 37.4 nM
c1ccc2c[n+](CCCCCc3cc(CCCCC[n+]4ccc5ccccc5c4)c(CCCCC[n+]4ccc5ccccc5c4)cc3CCCCC[n+]3ccc4ccccc4c3)ccc2c1 | 56 nM
Cc1ccc[n+](CCCC#Cc2cc(C#CCCC[n+]3cccc(C)c3)cc(C#CCCC[n+]3cccc(C)c3)c2)c1 | 0.2 nM
C(#Cc1ccccc1C#CCCC[n+]1ccc2ccccc2c1)CCC[n+]1ccc2ccccc2c1 | 63 nM
c1ccc2c[n+](CCCCCCCCCCCC[n+]3ccc4ccccc4c3)ccc2c1 | 40 nM
c1ccc2c(c1)CCN(CCCCCc1cc(CCCCCN3CCc4ccccc4C3)c(CCCCCN3CCc4ccccc4C3)cc1CCCCCN1CCc3ccccc3C1)C2 | 205 nM
OCCCc1ccc[n+](CCCCCc2cc(CCCCC[n+]3cccc(CCCO)c3)c(CCCCC[n+]3cccc(CCCO)c3)cc2CCCCC[n+]2cccc(CCCO)c2)c1 | 3 nM
CC1=CCCN(CCCCCCCCCCCCN2CCC=C(C)C2)C1 | 0.95 nM
c1ccc2c[n+](CCCCCCCCCC[n+]3ccc4ccccc4c3)ccc2c1 | 70 nM

From ChEMBL document CHEMBL1641376, “Novel bis-, tris-, and tetrakis-tertiary amino analogs as antagonists at neuronal nicotinic receptors that mediate nicotine-evoked dopamine release” (Bioorg Med Chem Lett, 2011)
